This note sets out measurements from ChEMBL document CHEMBL5316332 (J Med Chem, 2023).

The target in test [1] is T1, Bone morphogenetic protein receptor type-2 (Homo sapiens) (UniProt Q13873).
T1 sequence (whole entry): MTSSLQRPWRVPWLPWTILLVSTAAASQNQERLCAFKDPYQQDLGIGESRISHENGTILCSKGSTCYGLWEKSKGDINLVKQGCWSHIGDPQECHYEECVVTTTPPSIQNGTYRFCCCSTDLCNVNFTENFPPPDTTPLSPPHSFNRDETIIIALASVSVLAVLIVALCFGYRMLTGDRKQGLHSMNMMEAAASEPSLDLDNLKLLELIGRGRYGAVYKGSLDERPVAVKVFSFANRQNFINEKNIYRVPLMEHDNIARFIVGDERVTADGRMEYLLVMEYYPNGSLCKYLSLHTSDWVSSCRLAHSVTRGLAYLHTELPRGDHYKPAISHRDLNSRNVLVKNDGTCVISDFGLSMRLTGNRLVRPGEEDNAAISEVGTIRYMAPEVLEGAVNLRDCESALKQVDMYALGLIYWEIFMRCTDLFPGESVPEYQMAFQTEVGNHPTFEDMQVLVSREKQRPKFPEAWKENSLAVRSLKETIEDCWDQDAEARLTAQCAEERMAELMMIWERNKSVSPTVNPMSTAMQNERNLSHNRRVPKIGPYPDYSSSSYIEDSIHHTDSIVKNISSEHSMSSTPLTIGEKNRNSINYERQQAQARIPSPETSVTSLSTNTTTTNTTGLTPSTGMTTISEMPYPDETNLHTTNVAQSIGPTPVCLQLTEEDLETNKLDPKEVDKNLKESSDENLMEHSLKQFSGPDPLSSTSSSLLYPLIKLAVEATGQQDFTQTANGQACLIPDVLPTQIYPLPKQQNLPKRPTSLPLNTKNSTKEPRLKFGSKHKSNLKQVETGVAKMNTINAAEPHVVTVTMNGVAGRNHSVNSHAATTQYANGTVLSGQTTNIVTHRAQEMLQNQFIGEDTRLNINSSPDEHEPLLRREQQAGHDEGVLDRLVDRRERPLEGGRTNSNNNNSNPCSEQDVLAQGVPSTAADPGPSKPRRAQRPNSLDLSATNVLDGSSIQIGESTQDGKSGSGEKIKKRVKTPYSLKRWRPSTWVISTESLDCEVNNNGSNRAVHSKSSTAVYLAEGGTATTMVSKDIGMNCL
Briefly: Inhibition of human BMPR2 at 1 uM by DiscoveRx Kinomescan method. The gist of the method: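 Outsourced KINOMEscan panel of 403 kinases, with compound at 1 μM.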

For test [2], the target named is T2, Activin receptor type-1 (Homo sapiens) (UniProt Q04771).
T2 sequence (whole entry): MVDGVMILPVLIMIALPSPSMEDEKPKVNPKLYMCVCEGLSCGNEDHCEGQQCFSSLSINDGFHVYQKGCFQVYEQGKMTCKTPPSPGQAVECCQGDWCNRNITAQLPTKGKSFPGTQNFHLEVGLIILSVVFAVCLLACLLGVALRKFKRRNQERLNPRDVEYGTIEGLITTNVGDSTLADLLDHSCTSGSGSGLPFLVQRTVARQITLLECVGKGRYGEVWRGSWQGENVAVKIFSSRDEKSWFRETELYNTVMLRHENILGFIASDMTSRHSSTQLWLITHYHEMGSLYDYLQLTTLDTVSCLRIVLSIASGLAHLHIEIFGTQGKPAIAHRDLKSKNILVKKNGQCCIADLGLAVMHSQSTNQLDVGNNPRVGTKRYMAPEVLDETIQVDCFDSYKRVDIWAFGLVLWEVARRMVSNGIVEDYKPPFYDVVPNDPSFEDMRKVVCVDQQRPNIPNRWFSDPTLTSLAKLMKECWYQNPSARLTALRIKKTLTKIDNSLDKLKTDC
In words: Inhibition of ACVR1 (unknown origin) by LanthaScreen TR-FRET assay. The procedure, abridged: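 Outsourced SelectScreen profiling using a LanthaScreen TR-FRET binding format, in which a tight-binding tracer is displaced from the kinase.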
(In general: In TR-FRET formats the signal depends on donor and acceptor labels being close together.)

The source made the active and inactive calls. The calls are words filed in the database; no cut-off is given here.

As for `CNC(=O)[C@@H]1CC[C@@H](n2c(-c3ccc4cnccc4c3)nc3ccc(C(=O)NCc4cccc(C(N)=O)c4)cc32)C1`, in test [1], the inhibition result was “Active”.

In the case of `COc1cnc(Nc2cccc(S(N)(=O)=O)c2)nc1N1CCN(c2ccccc2)C(=O)C1`, the inhibition entry in test [2] was “inactive”.
